Here are results for three molecules from ChEMBL document CHEMBL1122968, “Myocardial imaging agents: synthesis, characterization, and evaluation of (Z)- and (Z,E)-18-[82Br]bromo-5-tellura-17-octadecenoic acids” (J Med Chem, 1985).

In data set [1] the test system is Rattus norvegicus. Briefly: Radioactivity was determined in heart tissues of female fischer 344 rats by intravenous administration after 1 hour. The settings on record: in vivo. It counts as ADME, organism-based. In a few lines: (§1)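 Female Fischer 344 rats, 10–12 weeks, 170–200 g, fed ad libitum. The 82Br-labeled fatty acid was taken up in 0.5 mL absolute ethanol and added dropwise to stirred 6% bovine serum albumin at ~40 °C (final ethanol 10%), then 0.22-μm filtered. Dosing was a lateral tail vein injection under ether anesthesia. Rats were killed by cervical fracture at the stated time and blood was taken by cardiac puncture.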

Data set [2] has as its system Rattus norvegicus. Put plainly: Radioactivity was determined in lung tissues of female fischer 344 rats by intravenous administration after 5 minutes. It counts as ADME, organism-based. The note with it: in vivo. In a few lines: as §1
The subject of data set [3] is Rattus norvegicus. Briefly: Radioactivity was determined in lung tissues of female fischer 344 rats by intravenous administration after 1 hour. It counts as ADME, organism-based. The note with it: in vivo. In a few lines: as §1
In data set [4] the test system is Rattus norvegicus. Briefly: Radioactivity was determined in liver tissues of female fischer 344 rats by intravenous administration after 5 minutes. It counts as ADME, organism-based. The settings on record: in vivo. In a few lines: as §1
Data set [5] relates to Rattus norvegicus. Put plainly: Radioactivity was determined in lung tissues of female fischer 344 rats by intravenous administration after 1 day. The note with it: in vivo, 24 h. The class given is ADME, organism-based. In outline: as §1
Data set [6] relates to Rattus norvegicus. Put plainly: Radioactivity was determined in liver tissues of female fischer 344 rats by intravenous administration after 1 day. The settings on record: in vivo, 24 h. The class given is ADME, organism-based. In a few lines:
as §1

Data set [7] deals with Rattus norvegicus. Briefly: Radioactivity was determined in blood tissues of female fischer 344 rats by intravenous administration after 1 day. The class given is ADME, organism-based. The settings on record: in vivo, 24 h. In a few lines: as §1
Data set [8] deals with Rattus norvegicus. Put plainly: Radioactivity was determined in blood tissues of female fischer 344 rats by intravenous administration after 1 hour. The settings on record: in vivo. The class given is ADME, organism-based. In a few lines:
as §1

Data set [9] deals with Rattus norvegicus. Briefly: Radioactivity was determined in kidneys of female fischer 344 rats by intravenous administration after 30 minutes. The class given is ADME, organism-based, Kidney. The note with it: in vivo, 0.5 h. In a few lines:
as §1

The subject of data set [10] is Rattus norvegicus. Briefly: Radioactivity was determined in blood tissues of female fischer 344 rats by intravenous administration after 5 minutes. The class given is ADME, organism-based. The note with it: in vivo. In a few lines:
as §1

In data set [11] the test system is Rattus norvegicus. Briefly: Radioactivity was determined in liver tissues of female fischer 344 rats by intravenous administration after 1 hour. It counts as ADME, organism-based. The note with it: in vivo. In a few lines: as §1
The subject of data set [12] is Rattus norvegicus. Briefly: Radioactivity was determined in heart tissues of female fischer 344 rats by intravenous administration after 1 day. The class given is ADME, organism-based. The note with it: in vivo, 24 h. In outline:
as §1

In data set [13] the test system is Rattus norvegicus. Briefly: Radioactivity was determined in heart tissues of female fischer 344 rats by intravenous administration after 30 minutes. It counts as ADME, organism-based. The settings on record: in vivo, 0.5 h. In a few lines:
as §1

Data set [14] relates to Rattus norvegicus. Briefly: Radioactivity was determined in lung tissues of female fischer 344 rats by intravenous administration after 30 minutes. The class given is ADME, organism-based. The settings on record: in vivo, 0.5 h. In outline: as §1
For data set [15], the system named is Rattus norvegicus. Put plainly: Radioactivity was determined in liver tissues of female fischer 344 rats by intravenous administration after 30 minutes. The class given is ADME, organism-based. The note with it: in vivo, 0.5 h. In outline:
as §1

For data set [16], the system named is Rattus norvegicus. Put plainly: Radioactivity was determined in blood tissues of female fischer 344 rats by intravenous administration after 30 minutes. It counts as ADME, organism-based. The note with it: in vivo, 0.5 h. In outline:
as §1

The test system of data set [17] is Rattus norvegicus. Briefly: Radioactivity was determined in heart tissues of female fischer 344 rats by intravenous administration after 5 minutes. The settings on record: in vivo. It counts as ADME, organism-based. In a few lines: as §1
Data set [18] deals with Rattus norvegicus. Briefly: Radioactivity was determined in kidneys of female fischer 344 rats by intravenous administration after 5 minutes. The class given is ADME, organism-based, Kidney. The note with it: in vivo. In outline: as §1
Data set [19] has as its system Rattus norvegicus. Put plainly: Radioactivity was determined in thyroid of female fischer 344 rats by intravenous administration after 2 hours. It counts as ADME, organism-based, Thyroid gland. The settings on record: in vivo. In a few lines: as §1
Data set [20] relates to Rattus norvegicus. Put plainly: Radioactivity was determined in blood tissues of female fischer 344 rats by intravenous administration after 2 hours. The class given is ADME, organism-based. The note with it: in vivo. In a few lines: as §1
In data set [21] the test system is Rattus norvegicus. Put plainly: Radioactivity was determined in thyroid of female fischer 344 rats by intravenous administration after 5 minutes. It counts as ADME, organism-based, Thyroid gland. The settings on record: in vivo. In a few lines: as §1
Data set [22] deals with Rattus norvegicus. Briefly: Radioactivity was determined in lung tissues of female fischer 344 rats by intravenous administration after 2 hours. It counts as ADME, organism-based. The note with it: in vivo. In outline:
as §1

For data set [23], the system named is Rattus norvegicus. Put plainly: Radioactivity was determined in thyroid of female fischer 344 rats by intravenous administration after 1 hour. The class given is ADME, organism-based, Thyroid gland. The note with it: in vivo. In a few lines: as §1
For data set [24], the system named is Rattus norvegicus. Put plainly: Radioactivity was determined in liver tissues of female fischer 344 rats by intravenous administration after 2 hours. The class given is ADME, organism-based. The settings on record: in vivo. In a few lines: as §1
In data set [25] the test system is Rattus norvegicus. Briefly: Radioactivity was determined in heart tissues of female fischer 344 rats by intravenous administration after 2 hours. It counts as ADME, organism-based. The note with it: in vivo. In a few lines: as §1
Data set [26] has as its system Rattus norvegicus. Briefly: Radioactivity was determined in thyroid of female fischer 344 rats by intravenous administration after 30 minutes. It counts as ADME, organism-based, Thyroid gland. The note with it: in vivo, 0.5 h. In outline:
as §1

As for `O=C(O)CCC[Te]CCCCCCCCCCC/C=C/Br` (stereo in doubt; form 2), the Dose/g is listed as 3.47% in data set [1]; 1.91% in data set [2]; 1.88% in [3]; 6.87% in data set [4]; 1.48% in data set [5]; 3.15% in data set [6]. For the same molecule, the Dose/g stood at 0.88% in data set [7]; 0.39% in data set [8]; 2.15% in [9]; 0.18% in [10]; 6.04% in data set [11]; 2.6% in data set [12]. For the same molecule, the Dose/g in data set [13] came out at 3.79%; in data set [14], 2.08%; in [15], 6.79%; in data set [16], 0.34%; in [17], 3.28%; in data set [18], 2.31%.
With `O=C(O)CCC[Te]CCCCCCCCCCC/C=C/I`, the values for the Dose/g in [8] and in data set [17] were 0.19% and 3.99%, respectively.
In the case of `O=C(O)CCC[Te]CCCCCCCCCCC/C=C/Br` (stereo in doubt; form 1), the Dose/g in data set [19] was determined as 9.52%; in [1] it was 3.01%; in [20] it was 0.46%; in [21] it was 7.56%; in [2], 1.26%; in data set [3], 1.61%. Also, the Dose/g in data set [22] is given as 1.49%; in data set [23], 9.26%; in [4], 7.33%; in [24] it was 5%; in data set [25], 2.56%; in [8], 0.43%. Besides, the Dose/g in data set [9] was 1.49%; in data set [10], 0.13%; in [11] it was 5.47%; in data set [13] it was 2.51%; in [14] it was 1.53%; in [15] it was 6.13%. The Dose/g in [26] came to 10.86%; in data set [16], 0.61%; in [17], 2.77%; in data set [18], 1.62%.
